Experiments:
Type in all cases: functional
[1] = system: Rattus norvegicus; assay: Percent decrease in Total Triglycerides was determined after intraperitoneal administration of a dose of 56 uM/kg
Procedure, shortened: (§1)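 Hyperlipidemia induced in male Fischer-344 rats (230-280 g) by Triton WR 1339 in aqueous solution, 200 mg/kg ip. 1 h later the compound (28 or 56 µmol/kg, in saline) or saline alone was given ip; at 56 µmol/kg, dosing was twice in 24 h. After 24 h, aortic blood was drawn for plasma total cholesterol, LDL and triglycerides, expressed as % decrease. 4-6 rats per group; Student's t-test.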

[2] = system: Rattus norvegicus; assay: Percent decrease in Total cholesterol was determined after intraperitoneal administration of a dose of 56 uM/kg; procedure, shortened: as §1
[3] = system: Rattus norvegicus; assay: Percent decrease in Total Low density lipoproteins was determined after intraperitoneal administration of a dose of 56 uM/kg; procedure, shortened: as §1
[4] = system: Rattus norvegicus; assay: Percent decrease in Total Triglycerides was determined after intraperitoneal uM/kg; procedure, shortened: as §1
[5] = system: Rattus norvegicus; assay: Percent decrease in Total Low density lipoproteins was determined after intraperitoneal uM/kg; Not significant; procedure, shortened: as §1
[6] = system: Rattus norvegicus; assay: Percent decrease in Total cholesterol was determined after intraperitoneal uM/kg; procedure, shortened: as §1
[7] = system: Rattus norvegicus; assay: Percent decrease in Total Low density lipoproteins was determined after intraperitoneal uM/kg; procedure, shortened: as §1
[8] = system: Rattus norvegicus; assay: Percent decrease in Total Low density lipoproteins was determined after intraperitoneal administration of a dose of 56 umol/kg; procedure, shortened: as §1

Row | Structure (SMILES) | Decrease [1] | Decrease [2] | Decrease [3] | Decrease [4] | Decrease [5] | Decrease [6] | Decrease [7] | Decrease [8]
1 | CC(C)(Sc1cc(C(C)(C)C)c(O)c(C(C)(C)C)c1)Sc1cc(C(C)(C)C)c(O)c(C(C)(C)C)c1 [PROBUCOL] | 11% | 18% | 18% | – | – | – | – | –
2 | CCCOC1(c2ccc(-c3ccccc3)cc2)CN2CCCCC2CO1.Cl (stereo unspecified) | – | – | – | 34% | 17% | 36% | – | –
3 | CN1CCOC(O)(c2ccc(-c3ccccc3)cc2)C1.Cl (stereo unspecified) | 42% | 32% | 32% | – | – | – | – | –
4 | OC1(c2ccc(-c3ccccc3)cc2)CN2CCCCC2CO1 (stereo unspecified) | – | – | – | 20% | – | 22% | 51% | –
5 | CN1CC(O)(c2ccc(-c3ccccc3)cc2)OC2CCCCC21 (stereo unspecified) | – | – | – | 49% | – | 54% | 51% | –
6 | CCOC1(c2ccc(-c3ccccc3)cc2)CN(C)CCO1.Cl (stereo unspecified) | 39% | 30% | 22% | – | – | – | – | –
7 | CCCOC1(c2ccc(-c3ccccc3)cc2)CN(C)C2CCCCC2O1.Cl (stereo unspecified) | – | – | – | 41% | – | 50% | – | 28%

Reference: ChEMBL document CHEMBL1133122, “Hypocholesterolemic and hypolipidemic activity of some novel morpholine derivatives with antioxidant activity” (J Med Chem, 2000)
